Bioassay records as filed in PubChem BioAssay.
procasp7 counter = activates human procaspase-7, counter-screen for procaspase-3 activators | recombinant procaspase-7, Ac-DEVD-pNA absorbance 405 nm; D23A/D198A/D206A triple mutant, cannot self-cleave; scale: DMSO 0, 5 µM enzyme 100 | P55210 | activation, % at 8.5 µM | 330,000 tested, 0.093% active;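 active = percent activation above the screen-wide mean plus 3 SD, cut at about 25% in these data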
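Assay system – Uncleavable procaspase-7 mutant enzyme · Quantity – 2 µM procaspase-7 mutant as dispensed · Times – 1 h preincubation, 2 h reaction · Dosing – single nominal 8.5 µM compound dose, 0.8% DMSO final · Buffer or medium – Zinc-free 50 mM HEPES buffer, pH 7.4, with NaCl and Triton X-100 · Detection – Epi-absorbance of released pNA at 405 nm, two timepoints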
MsrA inh = inhibits bovine methionine sulfoxide reductase A; purified bovine MsrA, absorbance read-out; inhibition, % at 15.5 µM; 360,000 tested, 0.75% active; AID 651718; in the data active = inhibition above about 4.5%
procasp3 activ = activators of human procaspase-3; P42574; recombinant procaspase-3 D3A, Ac-DEVD-pNA absorbance 405 nm; activation, % at 8.5 µM; 330,000 tested, 0.11% active;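 active = activation above the mean of all tested compounds plus 3 SD, cut at about 21% in these data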
Target sequence (P42574 whole entry D9A/D28A/D175A): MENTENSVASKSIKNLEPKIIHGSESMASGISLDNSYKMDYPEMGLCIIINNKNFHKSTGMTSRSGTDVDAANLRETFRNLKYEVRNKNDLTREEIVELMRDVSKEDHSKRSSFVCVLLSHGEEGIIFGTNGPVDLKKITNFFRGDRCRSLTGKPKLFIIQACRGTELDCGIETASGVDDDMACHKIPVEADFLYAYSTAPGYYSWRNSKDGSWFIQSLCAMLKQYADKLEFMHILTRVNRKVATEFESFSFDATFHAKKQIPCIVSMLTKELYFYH
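Compound: 8.5 µM single point, 0.8% DMSO / Material: Autoprocessing-dead procaspase-3 D3A mutant enzyme / Timing: 1 h preincubation plus 2 h reaction at 25 °C / Medium: Zinc-free HEPES/NaCl buffer with 0.01% Triton X-100 at pH 7.4 / Technique: 405 nm absorbance of p-nitroaniline, reads at 0 and 120 min / Repeats: one well per compound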
A1 inh = inhibitors of the anti-apoptotic protein A1, read as caspase activation; MEF A1-2A-BIM cells, Caspase-Glo 3/7 luminescence, 3 h; percent of clofoctol response, vehicle zero; caspase activation, % (no concentration beside the values); 330,000 tested, 0.066% active;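 active = over half of replicate activation scores above 10%, or exactly half above 10 with the replicate mean above 10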
MsrA act = activates bovine MsrA enzyme. purified bovine MsrA, absorbance read-out. activation, % at 10.6 µM. 360,000 tested, 0.3% active. AID 602163; in the data active = activation above about 7.5%
PC3 dual counter = counter-screen for dual procaspase-3/7 activators: human procaspase-3 activation; recombinant PC-3 D3A, Ac-DEVD-pNA absorbance 405 nm; aspartates 9, 28, 175 changed to alanine; 100% = enzyme control; AID 493114; shares compounds with procasp7 counter; 290 tested, under 10 active; activation, % at 8.5 µM;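 active = mean percent activation across triplicates above a set limit taken from the earlier primary procaspase-3 screen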
PC7 dual conf = confirmation of dual procaspase activators: human procaspase-7 activation. shares compounds with procasp7 counter. recombinant procaspase-7, Ac-DEVD-pNA absorbance 405 nm; D23A/D198A/D206A mutant that cannot self-cleave. activation, % at 8.5 µM. 290 tested, under 10 active. AID 493115;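 active = mean activation above a set limit carried over from the earlier primary screen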
Large screens that a line does not name were inactive (follow-up assays come after a bar, where shown). A selection: hits, their analogues and other compounds. The true share with any hit is near 1.2%.

Cc1ccc(Oc2nc3c(C)cccn3c(=O)c2/C=C(\C#N)C(N)=O)cc1	procasp7 counter 45.6, procasp3 activ 22.2 | PC3 dual counter inactive | PC7 dual conf inactive
COc1ccc(C(=O)N/N=C/c2ccc(N(C)c3ccccc3)cc2)cc1	procasp7 counter 43.6, procasp3 activ 41.0 | PC3 dual counter inactive | PC7 dual conf inactive
Fc1cccc(-c2cc3nc(-c4ccccc4)cc(N4CCC5(CC4)OCCO5)n3n2)c1	procasp7 counter 29.9, procasp3 activ 21.6 | PC3 dual counter inactive | PC7 dual conf inactive
CCOc1cc(-c2c(C#N)c(N)nc3c2CCc2ccccc2-3)ccc1O	procasp7 counter 26.3 | PC3 dual counter inactive | PC7 dual conf inactive
CC1(C)CC(NC(=O)c2ccc(F)cc2)CC(C)(C)N1	none (no result: procasp7 counter, procasp3 activ, A1 inh)
COc1cccc(NC(=O)c2ccnc(N3CCC(C(=O)NCc4cc(OC)ccc4OC)CC3)c2)c1	procasp7 counter 33.5 (no result: MsrA inh) | PC3 dual counter inactive | PC7 dual conf inactive
COc1ccc(N2CCN(C(=O)C(=O)c3cn(CC(=O)N4CCOCC4)c4ccccc34)CC2)cc1	none
Cc1cccc(-c2cc3nc(-c4ccccc4)cc(N4CCC5(CC4)OCCO5)n3n2)c1	procasp7 counter 30.3 | PC3 dual counter inactive | PC7 dual conf inactive
O=C(CCC(=O)N(CC(=O)NC1CCCC1)Cc1ccccc1)Nc1nccs1	procasp7 counter 101.3 | PC3 dual counter inactive | PC7 dual conf inactive
Cn1c2ccccc2c(=O)c2cc(C#Cc3ccsc3)ccc21	procasp7 counter 39.7, procasp3 activ 38.5 | PC3 dual counter inactive | PC7 dual conf inactive
FC(F)(F)c1ccccc1/C=N/n1c(C2CCCCC2)n[nH]c1=S	none
CCN(c1cccc(C)c1)S(=O)(=O)c1nnc(NC(=O)c2ccco2)s1	none
Cn1c2ccccc2c(=O)c2ccc(C#Cc3ccccn3)cc21	procasp7 counter 26.9 (no result: MsrA act) | PC3 dual counter inactive | PC7 dual conf inactive
COc1ccc(CNC(=O)C2CCN(c3cc(C(=O)Nc4cccc(OC)c4)ccn3)CC2)cc1	procasp7 counter 52.9 | PC3 dual counter inactive | PC7 dual conf inactive
COc1ccc2c(-c3ccc(S(N)(=O)=O)cc3)c(-c3ccc(S(C)(=O)=O)cc3)sc2c1	procasp7 counter 43.7, procasp3 activ 23.2 (no result: A1 inh) | PC3 dual counter inactive | PC7 dual conf inactive
C=C(C)CNC(=S)N/N=C/c1ccc(NC(C)=O)cc1	none
COC(=O)[C@]12C[C@H](CC(=O)NCc3cccs3)C(=O)N(Cc3ccccc3)C1=C[C@H](C(C)C)O[C@@H]2C1CC1	none (no result: procasp7 counter, procasp3 activ, A1 inh, MsrA act)
COc1ccc(Cl)cc1C(=O)N1CCN(Cc2ccc3c(c2)OCO3)CC1	none
Cc1ccc(Cl)cc1C1=CC(=O)C[C@H](c2ccc(F)cc2)C1	procasp7 counter 26.9 | PC3 dual counter inactive | PC7 dual conf inactive
O=C(O)CC(C(=O)NCc1ccccc1)C1CCCO1 (configuration not stated)	procasp7 counter 27.0 | PC3 dual counter inactive | PC7 dual conf inactive
Cc1ccc(S(=O)(=O)c2cc(C#N)c(=O)[nH]c2N)cc1	procasp7 counter 28.2 | PC3 dual counter inactive | PC7 dual conf inactive
COC(=O)CSc1nc(C)c(C(=O)Nc2ccccc2C)c(-c2ccc(Cl)cc2)c1C#N	procasp7 counter 32.3 | PC3 dual counter inactive | PC7 dual conf inactive
Cc1cc(C)c2c(N)c(C(=O)N/N=C/c3ccccc3)sc2n1	procasp7 counter 32.1, procasp3 activ 35.2 | PC3 dual counter inactive | PC7 dual conf inactive
COc1ccccc1C(=O)N1[C@@H](C(C)C)COc2cc(Br)ccc2S1(=O)=O	none (no result: procasp7 counter, procasp3 activ, A1 inh)
CSCCC(C(=O)NC(C)(C)C)n1c(-c2ccc3c(c2)OCO3)nc2ccccc21 (configuration not stated)	none (no result: procasp7 counter, procasp3 activ, A1 inh, MsrA act)
Cc1ccc2nc(NC(=O)c3ccco3)sc2c1	none
